Results from different studies.
Compare with care: the assays were run in different laboratories.
CDK2 with cyclin A: Cyclin-dependent kinase 2, with cyclin A (CDK2, Homo sapiens, UniProt P24941)
CDK2 with cyclin E: Cyclin-dependent kinase 2, with cyclin E (CDK2, Homo sapiens, UniProt P24941)
CDK2: Cyclin-dependent kinase 2 (CDK2, Homo sapiens, UniProt P24941)

SMILES | target | test | setting | endpoint | result
Cc1ncc(C)n2nc(/C=C/c3nc(N4CCCC4)cc(N4CCOCC4)n3)nc12 | CDK2 with cyclin A | enzyme activity, inhibitor | 10 µM | inhibition | -3%
Cn1cc(-c2cc(F)cc(N3CCn4c(cc5c4CCCC5)C3=O)c2CO)cc(Nc2ccc(N3CCN(C4COC4)CC3)cn2)c1=O | CDK2 with cyclin A | enzyme activity, inhibitor | 0.1 µM | inhibition | 7%
O=c1[nH]c2ccccc2n1C1CCN(Cc2ccc(-c3[nH]c4cc5ncnc5cc4nc3-c3ccccc3)cc2)CC1 | CDK2 with cyclin E | cell-free assay | 0.5 µM | remaining signal | 95.6%
O=C(Nc1cccnn1)N1CCN([C@@H]2CCOc3cc(C(F)(F)F)ccc32)CC1 | CDK2 with cyclin E | cell-free assay, inhibitor | 20 µM | inhibition | 3%
CC(C)(C)c1cc(C=C(C#N)C#N)cc(Br)c1O | CDK2 with cyclin E | enzyme activity, inhibitor | 0.5 µM | remaining activity | 77.6%
Cn1cncc1[C@@](O)(COc1ccc(C#N)cc1-c1ccc(OC(F)(F)F)cc1)c1ccc(C#N)cc1 | CDK2 | cell-free assay, competition with immobilised ligand | 1 µM | remaining binding | 89%
Cn1cc(-c2cccc(N3CCc4c(sc5c4CC(C)(C)C5)C3=O)c2CO)cc(Nc2ccncn2)c1=O | CDK2 with cyclin A | enzyme activity, inhibitor | 1 µM | inhibition | -4%
C#Cc1n[nH]c2c(-c3cn([C@@H](C)c4ccccc4)c(=O)[nH]c3=O)cc(F)cc12 | CDK2 with cyclin A | enzyme activity, inhibitor | 0.1 µM | inhibition | 6.3%
COc1ncccc1-c1cnn2ccc(N3CCN(C(=O)OC(C)C)CC3)nc12 | CDK2 | binding, competition with immobilised ligand | 1 µM | remaining binding | 99%
N#CC1(c2ccccn2)CCN(Cc2cc(C(=O)O)c(=O)n3ccccc23)CC1 | CDK2 | cell-free assay, competition with immobilised ligand | 1 µM | remaining binding | 100%
Nc1ncc(-c2nc(N3CCOCC3)nc(N3CCOCC3)n2)c(C(F)F)n1 | CDK2 | binding, competition with immobilised ligand | 10 µM | remaining binding | 100%
